Data reported in ChEMBL document CHEMBL1147105, “In vitro and in vivo activities of PD 0305970 and PD 0326448, new bacterial gyrase/topoisomerase inhibitors with potent antibacterial activities versus multidrug-resistant gram-positive and fastidious organism groups” (2007).
Converted amounts (≈) assume the structure as drawn.

Assays:
[1] = system: Enterococcus faecalis; experiment: Antibacterial activity against beta-lactamase positive Enterococcus faecalis; type: functional
Method in brief: (§1)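 MIC by CLSI broth microdilution for nonfastidious organisms, in cation-adjusted Mueller-Hinton broth incubated at 35°C.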

[2] = system: Enterococcus faecium; experiment: Antibacterial activity against Enterococcus faecium; type: functional
Method in brief: (§2)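 Broth microdilution MIC per CLSI guidelines, incubated at 35°C. Cation-adjusted Mueller-Hinton broth for nonfastidious organisms and staphylococci. Streptococci tested in the same broth with 3% lysed horse blood. Anaerobes tested in supplemented Brucella broth inside an anaerobe chamber (5% CO2, 5% H2, 90% N2), read after 48 h. Strains were mainly recent clinical isolates with confirmed identity.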

[3] = system: Enterococcus faecium; experiment: Antibacterial activity against VanA-resistant Enterococcus faecium; type: functional; method in brief: as §2
[4] = system: Enterococcus casseliflavus; experiment: Antibacterial activity against Enterococcus casseliflavus; type: functional
[5] = system: Enterococcus gallinarum; experiment: Antibacterial activity against Enterococcus gallinarum; type: functional
[6] = system: Listeria monocytogenes; experiment: Antibacterial activity against Listeria monocytogenes; type: functional
Method in brief: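 Broth microdilution MIC following CLSI guidelines, in cation-adjusted Mueller-Hinton broth containing 3% lysed horse blood, incubated at 35°C. Clinical isolates with identity confirmed. Reported as MIC range, MIC50 and MIC90.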

[7] = system: Moraxella catarrhalis; experiment: Antibacterial activity against beta-lactamase negative Moraxella catarrhalis; type: functional
[8] = system: Moraxella catarrhalis; experiment: Antibacterial activity against beta-lactamase positive Moraxella catarrhalis; type: functional
[9] = system: Neisseria gonorrhoeae; experiment: Antibacterial activity against Neisseria gonorrhoeae; type: functional
Method in brief: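 MIC by broth microdilution in gonococcal broth, incubated at 35°C in 5% CO2. Reported as MIC range, MIC50 and MIC90.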

[10] = system: Klebsiella aerogenes; experiment: Antibacterial activity against Enterobacter aerogenes; type: functional
Method in brief: (§3)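 Broth microdilution MIC following CLSI guidelines, in cation-adjusted Mueller-Hinton broth, incubated at 35°C. Recent clinical isolates and reference strains, with identity confirmed by automated and standard microbiological methods. Results reported as MIC range, MIC50 and MIC90.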

[11] = system: Klebsiella pneumoniae; experiment: Antibacterial activity against Klebsiella pneumoniae; type: functional; method in brief: as §3
[12] = system: Klebsiella pneumoniae; experiment: Antibacterial activity against beta-lactamase positive Klebsiella pneumoniae; type: functional; method in brief: as §1
[13] = system: Proteus vulgaris; experiment: Antibacterial activity against Proteus vulgaris; type: functional; method in brief: as §3
[14] = system: Salmonella typhimurium; experiment: Antibacterial activity against Salmonella enterica serovar Typhimurium; type: functional, Salmonella enterica subsp. enterica serovar Typhimurium; method in brief: as §3
[15] = system: Shigella flexneri; experiment: Antibacterial activity against Shigella flexneri; type: functional; method in brief: as §3
[16] = system: Shigella sonnei; experiment: Antibacterial activity against Shigella sonnei; type: functional; method in brief: as §3
[17] = system: Serratia marcescens; experiment: Antibacterial activity against Serratia marcescens; type: functional; method in brief: as §3
[18] = system: Stenotrophomonas maltophilia; experiment: Antibacterial activity against Stenotrophomonas maltophilia; type: functional; method in brief: as §3
[19] = system: Actinomyces sp.; experiment: Antibacterial activity against Actinomyces sp.; type: functional
[20] = system: Peptostreptococcus anaerobius; experiment: Antibacterial activity against Peptostreptococcus anaerobius; type: functional
Method in brief: (§4)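 Anaerobic broth microdilution MIC following CLSI guidelines, in supplemented Brucella broth. Run in an anaerobe chamber under 5% CO2, 5% H2 and 90% N2 at 35°C, and read after 48 h. Reported as MIC range, MIC50 and MIC90.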

[21] = system: Clostridium perfringens; experiment: Antibacterial activity against Clostridium perfringens; type: functional; method in brief: as §2
[22] = system: Fusobacterium necrophorum; experiment: Antibacterial activity against Fusobacterium necrophorum; type: functional; method in brief: as §4
[23] = system: Clostridioides difficile; experiment: Antibacterial activity against Clostridium difficile; type: functional; method in brief: as §4
[24] = system: Bacteroides fragilis; experiment: Antibacterial activity against Bacteroides fragilis; type: functional; method in brief: as §4
[25] = system: Alloiococcus otitis; experiment: Antibacterial activity against Alloiococcus otitidis; type: functional
Method in brief: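 MIC by broth microdilution following CLSI guidelines, in cation-adjusted Mueller-Hinton broth with 3% lysed horse blood. Incubated at 35°C and read after 48 h. Reported as MIC range, MIC50 and MIC90.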

[26] = system: Streptococcus sanguinis; experiment: Antibacterial activity against Streptococcus sanguis; type: functional
Method in brief: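 Broth microdilution MIC following CLSI guidelines, in cation-adjusted Mueller-Hinton broth with 3% lysed horse blood. Plates incubated at 35°C. Clinical isolates and reference strains, with identity confirmed by standard microbiological methods.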

[27] = system: Streptococcus pneumoniae; experiment: Antibacterial activity against penicillin-intermediate resistant Streptococcus pneumoniae; type: functional; method in brief: as §2
[28] = system: Streptococcus pneumoniae; experiment: Antibacterial activity against levofloxacin-resistant Streptococcus pneumoniae; type: functional; method in brief: as §2
[29] = system: Anaerococcus prevotii; experiment: Antibacterial activity against Peptostreptococcus prevotii; type: functional; method in brief: as §4
[30] = system: Prevotella bivia; experiment: Antibacterial activity against Prevotella bivia; type: functional; method in brief: as §4
[31] = system: Prevotella melaninogenica; experiment: Antibacterial activity against Prevotella melaninogenica; type: functional; method in brief: as §4
[32] = system: Prevotella sp.; experiment: Antibacterial activity against Prevotella sp.; type: functional; method in brief: as §4
[33] = system: Cutibacterium acnes; experiment: Antibacterial activity against Propionibacterium acnes; type: functional
[34] = system: Staphylococcus aureus; experiment: Antibacterial efficacy against methicillin-resistant Staphylococcus aureus SA1417 infected orally dosed CD1 mouse model; type: functional
Method in brief: (§5)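 Sepsis model in female CD1 mice (6–8 weeks, 18–22 g). Lethal i.p. challenge (0.5 ml) at ≥100 median lethal doses. Streptococci were given in Todd-Hewitt broth; other organisms were given with 20% hog gastric mucin. A single oral gavage dose (0.5 ml, in 0.5% methylcellulose) was given at the time of challenge. The PD50 (mg/kg) was calculated by probit analysis.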

[35] = system: Enterococcus faecalis; experiment: Antibacterial efficacy against Enterococcus faecalis MGH2 infected orally dosed CD1 mouse model; type: functional; method in brief: as §5
[36] = system: Streptococcus pneumoniae; experiment: Antibacterial activity against Streptococcus pneumoniae SVI infected once daily orally dosed CD1 mouse; type: functional; conditions: po
Method in brief: (§6)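 Pneumonia model in CD1 mice (n = 8), anaesthetised with ketamine i.p. Intranasal instillation of 50 μl of broth culture (10^8–10^9 CFU/ml, OD600 0.70), confirmed by plate counts. Oral therapy began 24 h post-challenge. Dosing was either once daily for 1 day or twice daily for 3 days. The result was given as the PD50 (mg/kg).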

[37] = system: Streptococcus pneumoniae; experiment: Antibacterial activity against quinolone-resistant Streptococcus pneumoniae SP4333 infected twice daily orally dosed CD1 mouse; type: functional; conditions: po; method in brief: as §6
[38] = system: Salmonella enteritidis; experiment: Antibacterial activity against Salmonella enterica serovar Enteritidis; type: functional, Salmonella enterica subsp. enterica serovar Enteritidis; method in brief: as §3
[39] = system: Parabacteroides distasonis; experiment: Antimicrobial activity against Bacteroides distasonis; type: functional
Method in brief: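 Anaerobic broth microdilution MIC following CLSI guidelines, in supplemented Brucella broth. Incubated at 35°C in a chamber under 5% CO2, 5% H2 and 90% N2. Read after 48 h.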

## Cc1c(N2CC[C@@H]([C@H](C)N)C2)c(F)cc2c(=O)n(N)c(=O)n(C3CC3)c12
[1]
  MIC: 0.06 mg/L (≈ 0.166 µM)
[2]
  MIC50: 1 mg/L (≈ 2.77 µM)
  MIC90: 2 mg/L (≈ 5.53 µM)
[3]
  MIC50: 1 mg/L (≈ 2.77 µM)
  MIC90: 2 mg/L (≈ 5.53 µM)
[4]
  MIC50: 0.25 mg/L (≈ 0.692 µM)
  MIC90: 0.25 mg/L (≈ 0.692 µM)
[5]
  MIC50: 0.25 mg/L (≈ 0.692 µM)
  MIC90: 0.25 mg/L (≈ 0.692 µM)
[6]
  MIC50: 0.125 mg/L (≈ 0.346 µM)
  MIC90: 0.25 mg/L (≈ 0.692 µM)
[7]
  MIC50: 0.25 mg/L (≈ 0.692 µM)
  MIC90: 0.5 mg/L (≈ 1.38 µM)
[8]
  MIC50: 0.25 mg/L (≈ 0.692 µM)
  MIC90: 0.5 mg/L (≈ 1.38 µM)
[9]
  MIC50: 0.25 mg/L (≈ 0.692 µM)
  MIC90: 0.5 mg/L (≈ 1.38 µM)
[10]
  MIC50: 4 mg/L (≈ 11.1 µM)
  MIC90: 8 mg/L (≈ 22.1 µM)
[11]
  MIC50: 2 mg/L (≈ 5.53 µM)
  MIC90: 4 mg/L (≈ 11.1 µM)
[12]
  MIC50: 2 mg/L (≈ 5.53 µM)
  MIC90: 8 mg/L (≈ 22.1 µM)
[13]
  MIC: 1 mg/L (≈ 2.77 µM)
[14]
  MIC50: 0.5 mg/L (≈ 1.38 µM)
  MIC90: 1 mg/L (≈ 2.77 µM)
[15]
  MIC50: 0.5 mg/L (≈ 1.38 µM)
  MIC90: 1 mg/L (≈ 2.77 µM)
[16]
  MIC50: 0.5 mg/L (≈ 1.38 µM)
  MIC90: 1 mg/L (≈ 2.77 µM)
[17]
  MIC50: 2 mg/L (≈ 5.53 µM)
  MIC90: 16 mg/L (≈ 44.3 µM)
[18]
  MIC50: 8 mg/L (≈ 22.1 µM)
  MIC90: 64 mg/L (≈ 177 µM)
[19]
  MIC: 0.5 mg/L (≈ 1.38 µM)
[20]
  MIC: 0.03 mg/L (≈ 0.083 µM)
[21]
  MIC50: 0.5 mg/L (≈ 1.38 µM)
  MIC90: 2 mg/L (≈ 5.53 µM)
[22]
  MIC: 0.06 mg/L (≈ 0.166 µM)
[23]
  MIC50: 0.5 mg/L (≈ 1.38 µM)
  MIC90: 2 mg/L (≈ 5.53 µM)
[24]
  MIC50: 2 mg/L (≈ 5.53 µM)
  MIC90: 4 mg/L (≈ 11.1 µM)
[25]
  MIC50: 0.004 mg/L (≈ 0.0111 µM)
  MIC90: 0.008 mg/L (≈ 0.0221 µM)
[26]
  MIC50: 0.03 mg/L (≈ 0.083 µM)
  MIC90: 0.03 mg/L (≈ 0.083 µM)
[27]
  MIC50: 0.03 mg/L (≈ 0.083 µM)
  MIC90: 0.06 mg/L (≈ 0.166 µM)
[28]
  MIC50: 0.03 mg/L (≈ 0.083 µM)
  MIC90: 0.06 mg/L (≈ 0.166 µM)
[29]
  MIC: 0.03 mg/L (≈ 0.083 µM)
[30]
  MIC50: 0.25 mg/L (≈ 0.692 µM)
  MIC90: 1 mg/L (≈ 2.77 µM)
[31]
  MIC50: 0.25 mg/L (≈ 0.692 µM)
  MIC90: 1 mg/L (≈ 2.77 µM)
[32]
  MIC50: 0.25 mg/L (≈ 0.692 µM)
  MIC90: 1 mg/L (≈ 2.77 µM)
[33]
  MIC50: 2 mg/L (≈ 5.53 µM)
  MIC90: 4 mg/L (≈ 11.1 µM)
[34]
  MIC: 0.25 mg/L (≈ 0.692 µM)
[34]; read-out: PD50
  ED50: 2.5 mg/kg
[35]
  MIC: 0.125 mg/L (≈ 0.346 µM)
[35]; read-out: PD50
  ED50: 19 mg/kg
[36]
  MIC: 0.008 mg/L (≈ 0.0221 µM)
[36]; read-out: PD50
  ED50: 3.2 mg/kg
[37]
  MIC: 0.03 mg/L (≈ 0.083 µM)
[37]; read-out: PD50
  ED50: 4.1 mg/kg
[38]
  MIC50: 0.5 mg/L (≈ 1.38 µM)
  MIC90: 1 mg/L (≈ 2.77 µM)
[39]
  MIC50: 4 mg/L (≈ 11.1 µM)
  MIC90: 16 mg/L (≈ 44.3 µM)
